Measurements: ChEMBL document CHEMBL2016448, “Discovery of new piperidine amide triazolobenzodiazepinones as intestinal-selective CCK1 receptor agonists” (Bioorg Med Chem Lett, 2012)

Legend:
[1] = biological target: T1, Cholecystokinin receptor type A (Homo sapiens, UniProt P32238); test: Agonist activity at human CCK1 receptor assessed as increase in CCK8-induced calcium release incubated in dark for 30 mins followed by light incubation for 30 mins measured by FLIPR assay; type: functional
T1 sequence (P32238 whole entry): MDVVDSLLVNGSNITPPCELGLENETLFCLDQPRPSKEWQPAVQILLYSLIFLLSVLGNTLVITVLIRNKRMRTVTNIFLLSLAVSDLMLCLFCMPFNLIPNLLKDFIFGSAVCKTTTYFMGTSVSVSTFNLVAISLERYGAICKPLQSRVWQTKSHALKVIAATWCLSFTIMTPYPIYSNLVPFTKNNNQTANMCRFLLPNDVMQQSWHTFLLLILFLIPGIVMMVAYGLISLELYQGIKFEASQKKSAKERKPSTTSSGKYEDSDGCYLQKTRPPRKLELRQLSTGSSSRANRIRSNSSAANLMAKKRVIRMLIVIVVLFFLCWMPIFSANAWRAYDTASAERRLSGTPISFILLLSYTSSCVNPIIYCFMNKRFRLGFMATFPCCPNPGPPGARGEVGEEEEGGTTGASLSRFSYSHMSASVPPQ
In short: (§1)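 FLIPR functional assay in CHO cells expressing human CCK1R. Agonism expressed as % of the CCK-8 peptide response. Initial screen at 30 µM, with >30% counted as active. Actives then run as full dose–response. EC50 is the geometric mean of at least 2 independent experiments.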

[2] = biological target: T2, Cholecystokinin receptor type A (Homo sapiens) (UniProt P32238); test: Agonist activity at human CCK1 receptor assessed as increase in CCK8-induced calcium release incubated in dark for 30 mins followed by light incubation for 30 mins measured by FLIPR assay relative to CCK8; type: functional; in short: as §1
T2 sequence (whole entry): T1 sequence (P32238 whole entry)

[3] = biological target: T1, Cholecystokinin receptor type A; test: Displacement of [125I]-CCK-8 from human CCK1 receptor expressed in CHO cells after 90 mins by liquid scintillation counting
[4] = Intrinsic clearance in human microsomes; type: ADME, Microsome
In short: (§2)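 Intrinsic clearance measured in human liver microsomes. The free value is corrected for microsomal binding.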

[5] = Lipophilicity, log D of the compound at pH 7.4; type: physicochemical; conditions: buffer
[6] = Free intrinsic clearance in human microsomes; type: ADME, Microsome; in short: as §2
Mus musculus [7] = test: Antiobesity in C57Bl/6J mouse assessed as reduction in gall bladder weight at 0.6 mg/kg, po measured after 1 hr relative to control; type: functional; parameters: scale not given: the % may be the effect or the level left
[8] = Drug excretion in Sprague-Dawley rat bile at 1 mg/kg, iv measured after 24 hrs; type: ADME, organism-based; parameters: dose 1 mg/kg, route intravenous; conditions: read-out: Ae
In short: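 Bile-cannulated rats dosed iv at 1 mg/kg. Bile collected over 24 h and % of dose excreted into bile determined.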

Liver = test: Clearance in rat liver; type: ADME, organism-based; conditions: in vivo
[9] = Solubility of the compound in phosphate buffer; type: physicochemical
[10] = Bioavailability in rat portal system; type: ADME, organism-based
Mus musculus [11] = test: Antiobesity in C57Bl/6J mouse assessed as reduction in gall bladder weight at 2 mg/kg, po measured after 24 hr relative to control; type: functional; parameters: scale not given: the % may be the effect or the level left
[12] = Ratio free drug level in gut to portal system of Sprague-Dawley rat at 10 mg/kg, po administered as single dose measured after 4 hrs; type: ADME, organism-based; parameters: dose 10 mg/kg, route oral
In short: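 Single oral dose to rats. Gut and portal drug exposures were measured at 2 h and 4 h post-dose and corrected for non-specific binding to give free concentrations. The free gut to free portal ratio was then calculated at each time point.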

Plasma = test: Plasma clearance in Sprague-Dawley rat at 3 mg/kg, iv; type: ADME, organism-based; parameters: dose 3 mg/kg, route intravenous; conditions: in vivo
[13] = Tmax in Sprague-Dawley rat at 6 mg/kg, po; type: ADME, organism-based; parameters: dose 6 mg/kg, route oral; conditions: in vivo
In short: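 Male Sprague–Dawley rats dosed iv or po. Oral doses given in SDD formulation. Plasma PK parameters reported as mean of n = 3 rats.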

Row | EC50 [1] [nM] | Efficacy [2] [%] | IC50 [3] [nM] | clearance [4] [µL/min/mg] | Structure (SMILES) | further results
1 | 1670 | 87 | 248 | – | O=C1C(Cc2c[nH]c3ccccc23)c2nnc(-c3ccccc3)n2-c2ccccc2N1CC(=O)N1CCCCC1c1ccccc1 (mixture of isomers) | –
2 | 2120 | 83 | 168 | – | O=C1C(Cc2c[nH]c3ccccc23)c2nnc(-c3ccccc3)n2-c2ccccc2N1CC(=O)N1CCCC1c1ccccc1 (mixture of isomers) | –
3 | 494 | 95 | 80.1 | 220 | CC(C)C1CCCCN1C(=O)CN1C(=O)C(Cc2c[nH]c3ccccc23)c2nnc(-c3ccccc3)n2-c2ccccc21 (mixture of isomers) | –
4 | 84.2 | 78 | 44.7 | 146 | O=C1C(Cc2c[nH]c3ccccc23)c2nnc(-c3ccccc3)n2-c2ccccc2N1CC(=O)N1CCCCC1Cc1ccccc1 (mixture of isomers) | –
5 | 256 | 88 | 4.24 | 76 | O=C1C(Cc2c[nH]c3ccccc23)c2nnc(-c3ccccc3)n2-c2ccccc2N1CC(=O)N1CCCCC1CC1CCCCC1 (mixture of isomers) | –
6 | 31.9 | 105 | 93.3 | 114 | O=C1C(Cc2c[nH]c3ccccc23)c2nnc(-c3ccccc3)n2-c2ccccc2N1CC(=O)N1CCCCC1Cc1ccccn1 (mixture of isomers) | –
7 | 421 | 89 | 340 | 111 | O=C1C(Cc2c[nH]c3ccccc23)c2nnc(-c3ccccc3)n2-c2ccccc2N1CC(=O)N1CCCCC1Cc1ccncc1 (mixture of isomers) | –
8 | 2.7 | 100 | 9.9 | – | COCCC1CCCCN1C(=O)CN1C(=O)[C@@H](Cc2n[nH]c3ccccc23)c2nnc(-c3ccccc3)n2-c2ccccc21 (single isomer, unassigned) | logD ([5]; read-out: logD): 3.1; CL free [6]: 154 µL/min/mg; Activity (Mus musculus [7]): 85%; dose excreted at 24 h [8]: 0.26%
9 | – | 95 | – | 199 | CC(C)N(Cc1ccccc1)C(=O)CN1C(=O)[C@@H](Cc2c[nH]c3ccccc23)c2nnc(-c3ccccc3)n2-c2ccccc21 [CE-326597] | CLH (Liver): 47 mL/min/kg; solubility [9]: Insoluble; bioavailability [10]: 9%; logD [5]: 4.9; CL free [6]: 597 µL/min/mg; Activity (Mus musculus [7]): 91%; Activity (Mus musculus [11]): 27.5%; Kp uu at 4 h [12]: 65; dose excreted at 24 h [8]: 0.04%; clearance (Plasma): 41.7 mL/min/kg; Tmax [13]: 1.33 h
